Compound activity (PubChem)
CRFR2-BP ag: CRF-BP/CRF-R2 complex agonism; HEK293 CRF-R2/CRF-BP, calcium dye fluorescence (FLIPR); percent of saturating CRF peptide response; activation, % at 13.2 µM; 0.46% of 350,000 active; AID 588473;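 active = activation of at least 50%, plus an integration ratio under a set limit after plate pattern correction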
TRPML3 agonist: agonists of human TRPML3 channel; Q8TDD5; HEK293 TRPML3-YFP, Fluo-8 calcium fluorescence; 100% = the carbachol control signal; activation, % at 3 µM; 0.29% of 220,000 active; AID 1448;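 active = activation above its plate's cutoff, the mean activation of the plate's test wells plus 3 SD, cut at about 12% in these data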
Target sequence (Q8TDD5 whole entry, looked up): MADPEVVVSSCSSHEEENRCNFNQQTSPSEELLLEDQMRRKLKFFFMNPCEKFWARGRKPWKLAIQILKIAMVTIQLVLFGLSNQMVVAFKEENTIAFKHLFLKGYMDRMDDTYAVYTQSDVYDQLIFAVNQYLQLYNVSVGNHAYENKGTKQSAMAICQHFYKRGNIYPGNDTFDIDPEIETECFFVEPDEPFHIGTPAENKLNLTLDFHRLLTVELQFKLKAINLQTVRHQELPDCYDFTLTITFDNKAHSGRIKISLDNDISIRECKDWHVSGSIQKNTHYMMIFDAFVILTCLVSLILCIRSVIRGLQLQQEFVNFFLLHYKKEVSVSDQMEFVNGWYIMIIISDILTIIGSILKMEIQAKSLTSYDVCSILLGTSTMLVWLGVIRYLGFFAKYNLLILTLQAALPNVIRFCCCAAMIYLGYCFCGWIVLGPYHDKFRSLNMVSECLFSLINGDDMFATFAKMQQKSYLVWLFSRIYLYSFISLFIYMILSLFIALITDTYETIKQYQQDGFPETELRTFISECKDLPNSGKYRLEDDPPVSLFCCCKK
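Test system: TRPML3-YFP stable HEK293 cells. Doses: single point at 3 µM. Incubation: dye loading 1 h 37 °C then 30 min ambient, 125 s read. Signal: Fluo-8 calcium dye fluorescence, ex 470-495, em 515-575 nm. Measure: percent activation from peak-to-basal fluorescence ratio, scaled between DMSO and carbachol.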
GPR7 antagonist: antagonists of human GPR7 (neuropeptides B/W receptor 1) | GPR7-expressing cells, fluorescence antagonist assay | 1.1% of 290,000 active | inhibition, % at 4.4 µM; in the data active = inhibition above about 16%, passing the limit was not always enough;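 also: cells stimulated with the agonist NPW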
CRFR2-BP antag: blocks CRF-induced signaling of the CRF-BP/CRF-R2 complex | HEK293 CRF-R2/CRF-BP, CRF-induced calcium fluorescence | inhibition, % at 11.8 µM | 0.59% of 350,000 active;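 active = inhibition of the ligand-induced calcium signal above about 50% at the single tested concentration, limit read from the data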
zfTRPN1 agonist: zebrafish TRPN1 (NompC) channel agonism. HEK293 zebrafish TRPN1-YFP, Fluo-8 calcium fluorescence; 100% = response to 87 µM carbachol. 0.18% of 220,000 active. activation, % at 3 µM;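 active = activation above its plate's cutoff, the mean activation of test wells on that plate plus 3 SD, cut at about 19% in these data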
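Material: zebrafish TRPN1-YFP in HEK293 cells. Doses: one dose of 3 µM, 0.3% DMSO. Incubation: dye 1 h 37 °C plus 30 min RT. Measured by: intracellular calcium fluorescence with Fluo-8.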
Of the large screens only hits and unclear results are named; the others gave an inactive call. This is a sample that favours compounds with a hit; in the whole collection about 2% have one here.

O=C(Nc1cccc2ncccc12)c1ccc2c(c1)OCCO2	CRFR2-BP ag 57
COc1ccc(-n2c(=S)[nH]c3cc(C(=O)NCc4ccc(F)cc4)ccc3c2=O)c(OC)c1	none (no result: TRPML3 agonist, zfTRPN1 agonist)
CCN(CC)c1ccc(/C=C/c2cc(-c3ccccc3)c3ccccc3n2)cc1	CRFR2-BP ag 67
COc1cccc(CN2C(=O)C(C)N(C(=O)c3ccccc3)c3ccccc32)c1 (configuration not stated)	CRFR2-BP antag 116 (no result: TRPML3 agonist, zfTRPN1 agonist)
C/C(=C\C=C(C#N)C#N)c1cc(C#N)c(N)o1	CRFR2-BP ag 64
COC(=O)C1=C(C)N(Cc2ccccc2)C(=S)N[C@H]1c1cccc(F)c1	CRFR2-BP antag 55 (no result: TRPML3 agonist, zfTRPN1 agonist)
O=C(Cc1n[nH]c(=O)c2ccccc12)OCC(=O)c1ccccc1	none (no result: TRPML3 agonist, GPR7 antagonist, zfTRPN1 agonist)
Cc1ccc(S(=O)(=O)NCCC(=O)Nc2ccc(S(=O)(=O)NC(C)C)cc2)cc1	none (no result: TRPML3 agonist, zfTRPN1 agonist)
Cc1ccccc1C(=O)NNC(=S)NC(=O)c1cccs1	CRFR2-BP ag 99 (no result: TRPML3 agonist, zfTRPN1 agonist)
CCOc1ccc(N=Nc2c(=O)[nH]n3c(=O)c4c([nH]c23)CCCC4)cc1	CRFR2-BP antag 51
CCCCCCc1cc2cc(C(=O)NC)c(=N)oc2cc1O	CRFR2-BP ag 286
Cc1cccc(OCc2nc(C#N)c(N3CCCC3)o2)c1	none
CC1(C)CSC(=NCCc2ccccc2)N1C(=O)c1ccc(C#N)cc1	GPR7 antagonist 20
CCOC(=O)CN1C(=O)C(=O)N(Cc2c(F)cccc2Cl)C1=O	none (no result: TRPML3 agonist, zfTRPN1 agonist)
O=C1c2ccccc2S(=O)(=O)N1CC(O)COc1ccc(Cl)cc1 (configuration not stated)	none
Cc1ccc(OCC(=O)NNC(=S)NC(=O)c2cccs2)c(C)c1	CRFR2-BP ag 50 (no result: TRPML3 agonist, zfTRPN1 agonist)
CCCCn1c(=NC(=O)c2cccnc2)c(C#N)cc2c(=O)n3cccc(C)c3nc21	CRFR2-BP ag 89
CC(C)N(C(=O)CSc1nnc(C2CC2)n1C1CC1)c1ccccc1	none (no result: TRPML3 agonist, GPR7 antagonist, zfTRPN1 agonist)
CC(C)(C)OC(=O)N1CCCC(C(=O)Nc2ccc(C(=O)N3CCCCC3)cc2)C1 (configuration not stated)	none (no result: TRPML3 agonist, GPR7 antagonist, zfTRPN1 agonist)
COc1ccc(C(=O)NNC(=S)NC(=O)c2ccco2)cc1	none
CCN(CCCNS(=O)(=O)c1ccc2c(c1)oc(=O)n2C)c1cccc(C)c1	GPR7 antagonist 17
CCSc1nnc(-c2sc3nnc(-c4ccccc4)c(-c4ccccc4)c3c2N)o1	CRFR2-BP ag 116
CCCCn1c(N)c(N(CC(C)C)C(=O)C2=COCCO2)c(=O)[nH]c1=O	none (no result: TRPML3 agonist, GPR7 antagonist, zfTRPN1 agonist)
Cn1c2ccccc2c(=O)c2c(=O)n(C3CCCCCC3)c(C3CCCCC3)nc21	CRFR2-BP ag 127.1
O=C(CN1CCN(S(=O)(=O)c2ccc(F)cc2)CC1)Nc1ccc2c(c1)OCCO2	none
Cc1cccc(Nc2nnc(SC(C)C(=O)NC3CC3)s2)c1 (configuration not stated)	none (no result: TRPML3 agonist, GPR7 antagonist, zfTRPN1 agonist)
COc1cc2c(cc1OC)C(=NO)CCCC2	none (no result: TRPML3 agonist, GPR7 antagonist, zfTRPN1 agonist)
Cc1nn(Cc2ccc(Cl)cc2)c(C)c1NC(=O)c1ccc([N+](=O)[O-])cc1	CRFR2-BP antag 56
COc1ccc(N2CSC(=S)N(c3ccc(OC)cc3)C2)cc1	none (no result: TRPML3 agonist, GPR7 antagonist, zfTRPN1 agonist)
CC(C)(C)n1nnnc1C(c1cccnc1)N(Cc1ccccc1)Cc1ccco1 (configuration not stated)	none
O=C(N[C@@H](Cc1ccccc1)C(=O)O)c1cccs1	none (no result: TRPML3 agonist, zfTRPN1 agonist)
Cc1cccc(-n2c(C)cc(C=C3C(=O)c4ccccc4C3=O)c2C)c1	CRFR2-BP ag 51
O=C(O)CSc1c(Cl)c(=O)oc2ccc(Cl)cc12	none (no result: TRPML3 agonist, GPR7 antagonist, zfTRPN1 agonist)
O=C(N/C(=C\c1cccc([N+](=O)[O-])c1)C(=O)N1CCOCC1)c1ccco1	none (no result: TRPML3 agonist, zfTRPN1 agonist)
COc1ccc(CNC(=O)O[C@]23C[C@H]4C(=O)N(c5ccccc5)C(=O)[C@H]4C[C@@]2(O)CN(S(=O)(=O)c2ccc(C)cc2)C3)cc1OC	none (no result: TRPML3 agonist, GPR7 antagonist, zfTRPN1 agonist)
Cc1ccc(-c2nc(=S)c3c(n2Cc2ccco2)CCCC3)cc1	none
